In data set [1] the test system is Trypanosoma cruzi. Kind of data set: Antitrypanosomal activity against Trypanosoma cruzi Tulahuen 2 at 25 uM relative to nifurtimox. It is filed as functional. Particulars: read-out: GI. The method, boiled down: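 Epimastigotes of Tulahuen 2 strain exposed to 25 µM compound, up to 1% DMSO. A600 read right after inoculation (day 0) and at day 5. %inhibition = {1 − [(Ap − A0p)/(Ac − A0c)]} × 100 against drug-free control. Means of three independent experiments; nifurtimox as reference drug.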

Data set [2] relates to J774. The experiment in a line: Cytotoxicity against mouse J774 cells at 400 uM after 48 hrs by MTT assay. It is filed as cell-based. Particulars: j774, 48 h. The method, boiled down:
(§1)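 J-774 macrophages seeded at 100.000 cells/well in RPMI 1640 with 20% heat-inactivated FCS, attached 48 h at 37 °C, 5% CO2. Exposed to 100, 200 or 400 µM for 48 h, washed with PBS, then MTT 0.4 mg/mL for 3 h at 37 °C. Formazan dissolved in DMSO, OD595 read. %cytotoxicity corrected for compound-in-medium blanks; triplicate wells, six growth controls.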

Data set [3] relates to J774. Kind of data set: Cytotoxicity against mouse J774 cells after 48 hrs by MTT assay. It is filed as cell-based. As to conditions: J774, 48 h. Summed up: as §1
In general terms: Tetrazolium dyes change colour on reduction, which living cells bring about.

A short description of data set [4]: Selectivity index, ratio of IC50 for mouse J774 cells to IC50 for Trypanosoma cruzi Tulahuen 2. It is filed as toxicity, cell-based. Particulars: J774 cells (versus Trypanosoma cruzi Tulahuen 2), read-out: Ratio IC50.
For data set [5], the system named is Trypanosoma cruzi. Kind of data set: Antitrypanosomal activity against Trypanosoma cruzi Tulahuen 2. It is filed as functional, organism-based. Summed up: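 Epimastigotes of T. cruzi Tulahuen 2 grown with compound, up to 1% DMSO tolerated. Growth followed as absorbance at 600 nm at day 0 and day 5. Percent inhibition taken relative to drug-free control. IC50 determined only for compounds giving >80% inhibition at 25 µM. Means of three independent experiments; nifurtimox reference.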

The values that follow come from ChEMBL document CHEMBL1140888, “Synthesis, trypanocidal activity and docking studies of novel quinoxaline-N-acylhydrazones, designed as cruzain inhibitors candidates” (Bioorg Med Chem, 2009).

The IC50 is the concentration that gives 50% inhibition. A higher IC50 goes with weaker potency in that assay.

For `O=C(N/N=C/c1ccc(O)cc1)c1nc2ccccc2nc1-c1ccccc1`, the inhibition of growth at 25 µM in data set [1] was found to be 27%.

On to `O=C(N/N=C/c1ccccn1)c1nc2ccccc2nc1-c1ccccc1`, for which, in data set [1], the inhibition of growth at 25 µM is 0%.

For `O=C(N/N=C/c1ccc(F)cc1)c1nc2ccccc2nc1-c1ccccc1`, the inhibition of growth at 25 µM in data set [1] worked out at 22%.

With `CC(=O)N1CCN(c2ccc(OCC3COC(Cn4ccnc4)(c4ccc(Cl)cc4Cl)O3)cc2)CC1` (centres undefined) [KETOCONAZOLE], the Activity in data set [2] was determined as 100%. Further, the 50% inhibitory concentration (IC50) in data set [3] is less than 50 µM. Besides, the selectivity ratio in data set [4] was less than 5.

For `Cc1nc2ccccc2nc1C(=O)N/N=C/c1ccccc1O`, the inhibition of growth at 25 µM in data set [1] is 81%. Moreover, the figures for the half-inhibitory concentration (IC50) in data set [5] and in data set [3] were 20 µM and greater than 400 µM, respectively. The Activity in data set [2] is 12%. The selectivity ratio in data set [4] was greater than 20.

With `CC(C)c1ccc(/C=N/NC(=O)c2nc3ccccc3nc2-c2ccccc2)cc1`, in data set [1], the inhibition of growth at 25 µM was determined as 36%.

For `CN(C)c1ccc(/C=N/NC(=O)c2nc3ccccc3nc2-c2ccccc2)cc1`, the inhibition of growth at 25 µM in data set [1] is 29%.

Take `O=C(N/N=C/c1ccccc1O)c1nc2ccccc2nc1-c1ccccc1`: the inhibition of growth at 25 µM in data set [1] amounted to 96%. The results for the IC50 in data set [5] and in data set [3] were 15.9 µM and greater than 400 µM, respectively. The Activity in data set [2] was 14%. For the same compound, the selectivity ratio in data set [4] was greater than 25.2.

The compound `CN(C/C=C/C#CC(C)(C)C)Cc1cccc2ccccc12` [TERBINAFINE] came in with an Activity in data set [2] of 100%. This compound also showed a half-maximal inhibitory concentration (IC50) in data set [3] of 88 µM. For the same compound, the selectivity ratio in data set [4] came to 5.1.

Take `O=C(N/N=C/c1ccc([N+](=O)[O-])cc1)c1nc2ccccc2nc1-c1ccccc1`: the inhibition of growth at 25 µM in data set [1] was found to be 19%.

`O=C(N/N=C/c1ccc(Br)cc1)c1nc2ccccc2nc1-c1ccccc1`: in data set [1], the inhibition of growth at 25 µM was found to be 40%.

Regarding `O=C(N/N=C/c1ccccc1Cl)c1nc2ccccc2nc1-c1ccccc1`, the inhibition of growth at 25 µM in data set [1] worked out at 35%.

As to `O=C(N/N=C/c1ccccc1)c1nc2ccccc2nc1-c1ccccc1`, the inhibition of growth at 25 µM in data set [1] was determined as 3%.

As to `O=C(N/N=C/c1cccc(Cl)c1)c1nc2ccccc2nc1-c1ccccc1`, in data set [1], the inhibition of growth at 25 µM turned out to be 47%.

As to `O=C(N/N=C/c1ccco1)c1nc2ccccc2nc1-c1ccccc1`, the inhibition of growth at 25 µM in data set [1] worked out at 0%.

Take `O=C(N/N=C/c1ccc(Cl)cc1)c1nc2ccccc2nc1-c1ccccc1`: the inhibition of growth at 25 µM in data set [1] was found to be 53%.

Turning to `O=C(N/N=C/c1ccncc1)c1nc2ccccc2nc1-c1ccccc1`, in data set [1], the inhibition of growth at 25 µM was determined as 0%.
